Test results published in ChEMBL document CHEMBL5104176 (J Med Chem, 2022).
Activity calls are given as the source filed them. The rule behind the calls is not given here.

Legend:
T98G [1] = experiment: Cytotoxicity against human T98G cells assessed as reduction in cell viability at 5 to 50 uM incubated for 24 hrs by MTS assay; format: functional, cell-based; settings: dose 5-50 µM
Method in brief: (§1)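 Cells seeded at 5,000/well and grown to 80% confluence: T98 and U251 in EMEM with 10% serum; GSC#83 as spheres in serum-free DMEM/F12 with EGF and bFGF. Treated 24 h at 5–50 μM in DMSO, with a DMSO vehicle control. MTS reagent added and formazan absorbance read at 490 nm. n = 6; two-way ANOVA.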

D(2) dopamine receptor = D(2) dopamine receptor (Homo sapiens, UniProt P14416); experiment: Displacement of [3H]N-methylspiperone from human D2L receptor expressed in HEK293T cell membrane incubated for 1 hr by MicroBeta scintillation counting method; format: cell membranes
Method in brief: (§2)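 Membranes from stably transfected HEK293 cells (hD2L, hD3 or hD4.4), 20 μg (D2, D3) or 30 μg (D4) protein/well. Incubated 1 h at room temperature in EBSS binding buffer, pH 7.4, with 0.4 nM [3H]N-methylspiperone and 10 half-log dilutions in triplicate. 10 μM (+)-butaclamol defines nonspecific binding. GF filtration, scintillation counting.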

D(3) dopamine receptor = D(3) dopamine receptor (Homo sapiens, UniProt P35462); experiment: Displacement of [3H]N-methylspiperone from human D3R receptor expressed in HEK293T cell membrane incubated for 1 hr by MicroBeta scintillation counting method; format: cell membranes
Method in brief: as §2, with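 “counting. Ki by Cheng–Prusoff from ≥3 experiments; selectivity is the Ki ratio.” for “counting.”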

D(4) dopamine receptor [2] = target: T1, D(4) dopamine receptor (Homo sapiens, UniProt P21917); experiment: Displacement of [3H]N-methylspiperone from human D4.4 receptor expressed in HEK293T cell membrane incubated for 1 hr by MicroBeta scintillation counting method; format: cell membranes
T1 sequence (P21917 whole entry): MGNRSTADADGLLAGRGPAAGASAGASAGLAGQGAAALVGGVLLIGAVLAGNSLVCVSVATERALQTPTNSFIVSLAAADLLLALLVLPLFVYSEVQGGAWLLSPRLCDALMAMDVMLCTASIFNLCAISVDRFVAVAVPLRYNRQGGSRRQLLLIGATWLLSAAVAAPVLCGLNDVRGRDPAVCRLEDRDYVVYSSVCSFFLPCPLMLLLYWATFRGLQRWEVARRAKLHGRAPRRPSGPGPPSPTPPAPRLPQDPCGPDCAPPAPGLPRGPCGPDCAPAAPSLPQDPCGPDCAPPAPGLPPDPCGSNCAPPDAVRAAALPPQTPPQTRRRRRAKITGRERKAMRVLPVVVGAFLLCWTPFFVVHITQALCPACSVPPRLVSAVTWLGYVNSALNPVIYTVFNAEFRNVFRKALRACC

D(4) dopamine receptor [3] = target: T1, D(4) dopamine receptor; experiment: Antagonist activity at D4R (unknown origin) expressed in human HEK293T cells assessed as inhibition of dopamine-induced G0 protein activation pretreated for 10 mins followed by dopamine addition and measured after 2.5 mins by BRET assay; format: functional, cell-based
D(4) dopamine receptor [4] = target: T1, D(4) dopamine receptor; experiment: Antagonist activity at D4R (unknown origin) expressed in human HEK293T cells assessed as inhibition of dopamine-induced Gi protein activation pretreated for 10 mins followed by dopamine addition and measured after 2.5 mins by BRET assay; format: functional, cell-based
D(4) dopamine receptor [5] = target: T1, D(4) dopamine receptor; experiment: Antagonist activity at D4R (unknown origin) expressed in human HEK293T cells assessed as inhibition of dopamine-induced beta arrestin-2 recruitment pretreated for 10 mins followed by dopamine addition and measured after 2.5 mins by BRET assay; format: functional, cell-based
U-251 [6] = experiment: Cytotoxicity against human U-251 cells assessed as reduction in cell viability at 5 to 50 uM incubated for 24 hrs by MTS assay; format: functional, cell-based; settings: dose 5-50 µM; method in brief: as §1
GSC#83 [7] = experiment: Cytotoxicity against human GSC#83 cells assessed as reduction in cell viability at 5 to 50 uM incubated for 24 hrs by MTS assay; format: functional, cell-based; settings: dose 5-50 µM; method in brief: as §1
T98G [8] = experiment: Cytotoxicity against human T98G cells assessed as reduction in cell viability at 10 uM incubated for 24 hrs by MTS assay; format: functional, cell-based; method in brief: as §1
U-251 [9] = experiment: Cytotoxicity against human U-251 cells assessed as reduction in cell viability at 10 uM incubated for 24 hrs by MTS assay; format: functional, cell-based; method in brief: as §1
GSC#83 [10] = experiment: Cytotoxicity against human GSC#83 cells assessed as reduction in cell viability at 10 uM incubated for 24 hrs by MTS assay; format: functional, cell-based; method in brief: as §1
D(4) dopamine receptor [11] = target: T1, D(4) dopamine receptor; experiment: Displacement of [3H]7-OH-DPAT from human D4.4 receptor expressed in HEK293T cell membrane incubated for 1.5 hrs by MicroBeta scintillation counting method; format: cell membranes
Method in brief: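 Fresh membranes from HEK293 cells stably expressing hD4.4 (about 50–60 μg protein/well) in 50 mM Tris, 10 mM MgCl2, 1 mM EDTA, pH 7.4. Radioligand was 3 nM final; incubation 1.5 h at room temperature. Nonspecific binding was set with 10 μM (+)-butaclamol; DMSO was 3% final. Ten half-log dilutions were run in triplicate, then filtered. Ki came from IC50 by Cheng–Prusoff, from at least three independent experiments.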

D(4) dopamine receptor [12] = target: T1, D(4) dopamine receptor; experiment: Agonist activity at D4R (unknown origin) expressed in human HEK293T cells assessed as beta arrestin-2 recruitment measured after 2.5 mins by BRET assay; format: functional, cell-based
Method in brief: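 HEK293T cells transiently co-transfected with D4 receptor–RLuc8 and β-arrestin–mVenus using PEI, then harvested after 48 h. Cells were resuspended in PBS with 0.1% glucose and 200 μM Na bisulfite, at about 2×10^5 cells/well. Coelenterazine H (5 μM) was added, and ligands 2 min later. Emission was read at 485 and 530 nm 2.5 min after ligand. Net BRET was taken after subtracting the RLuc8-alone background; dose–response curves were fitted.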

[13] = target: T2, D(4) dopamine receptor (Homo sapiens) (UniProt P21917); experiment: Agonist activity at D4R (unknown origin) expressed in human HEK293T cells assessed as G0 protein activation measured after 2.5 mins by BRET assay relative to control; format: functional, cell-based
T2 sequence (whole entry): T1 sequence (P21917 whole entry)
Method in brief: (§3)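 Transiently transfected HEK293T cells (15 μg plasmid cDNA, polyethyleneimine, 6 h, assayed after 48 h). Gαi1 or GαoA fused to RLuc8 and Gγ2 to mVenus for G protein activation; D4 receptor fused to RLuc8 and β-arrestin to mVenus for recruitment. About 2×10^5 cells/well in PBS with 0.1% glucose and 200 μM Na bisulfite. Coelenterazine H 5 μM. Read 530/485 nm; RLuc8-only background subtracted.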

[14] = target: T2, D(4) dopamine receptor (Homo sapiens); experiment: Agonist activity at D4R (unknown origin) expressed in human HEK293T cells assessed as Gi protein activation measured after 2.5 mins by BRET assay relative to control; format: functional, cell-based; method in brief: as §3
[15] = target: T2, D(4) dopamine receptor (Homo sapiens); experiment: Agonist activity at D4R (unknown origin) expressed in human HEK293T cells assessed as beta arrestin-2 recruitment measured after 2.5 mins by BRET assay relative to control; format: functional, cell-based; method in brief: as §3
[16] = Selectivity ratio of Ki for displacement of [3H]N-methylspiperone from human D3R expressed in HEK293T cell membrane to Ki for displacement of [3H]N-methylspiperone from human D4.4 receptor expressed in HEK293T cell membrane
[17] = Selectivity ratio of Ki for displacement of [3H]N-methylspiperone from human D2L receptor expressed in HEK293T cell membrane to Ki for displacement of [3H]N-methylspiperone from human D4.4 receptor expressed in HEK293T cell membrane
D(4) dopamine receptor [18] = target: T1, D(4) dopamine receptor; experiment: Partial agonist activity at D4R (unknown origin) expressed in human HEK293T cells assessed as G0 protein activation measured after 2.5 mins by BRET assay; format: functional, cell-based; method in brief: as §3
[19] = target: T2, D(4) dopamine receptor (Homo sapiens); experiment: Partial agonist activity at D4R (unknown origin) expressed in human HEK293T cells assessed as G0 protein activation measured after 2.5 mins by BRET assay relative to control; format: functional, cell-based; settings: filed as partial agonist; method in brief: as §3
D(4) dopamine receptor [20] = target: T1, D(4) dopamine receptor; experiment: Partial agonist activity at D4R (unknown origin) expressed in human HEK293T cells assessed as Gi protein activation measured after 2.5 mins by BRET assay; format: functional, cell-based; method in brief: as §3
[21] = target: T2, D(4) dopamine receptor (Homo sapiens); experiment: Partial agonist activity at D4R (unknown origin) expressed in human HEK293T cells assessed as Gi protein activation measured after 2.5 mins by BRET assay relative to control; format: functional, cell-based; method in brief: as §3

D(3) dopamine receptor, sequence (P35462 whole entry): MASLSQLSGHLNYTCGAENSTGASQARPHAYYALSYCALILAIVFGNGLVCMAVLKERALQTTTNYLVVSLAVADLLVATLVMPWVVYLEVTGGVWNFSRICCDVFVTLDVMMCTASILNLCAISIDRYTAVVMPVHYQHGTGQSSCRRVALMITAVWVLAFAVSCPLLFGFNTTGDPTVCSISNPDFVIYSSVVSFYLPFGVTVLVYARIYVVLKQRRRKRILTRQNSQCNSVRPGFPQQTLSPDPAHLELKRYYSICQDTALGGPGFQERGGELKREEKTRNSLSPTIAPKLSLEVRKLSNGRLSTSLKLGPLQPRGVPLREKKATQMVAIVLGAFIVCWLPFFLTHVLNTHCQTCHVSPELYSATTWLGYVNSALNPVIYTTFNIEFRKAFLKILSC
D(2) dopamine receptor, sequence (P14416 whole entry): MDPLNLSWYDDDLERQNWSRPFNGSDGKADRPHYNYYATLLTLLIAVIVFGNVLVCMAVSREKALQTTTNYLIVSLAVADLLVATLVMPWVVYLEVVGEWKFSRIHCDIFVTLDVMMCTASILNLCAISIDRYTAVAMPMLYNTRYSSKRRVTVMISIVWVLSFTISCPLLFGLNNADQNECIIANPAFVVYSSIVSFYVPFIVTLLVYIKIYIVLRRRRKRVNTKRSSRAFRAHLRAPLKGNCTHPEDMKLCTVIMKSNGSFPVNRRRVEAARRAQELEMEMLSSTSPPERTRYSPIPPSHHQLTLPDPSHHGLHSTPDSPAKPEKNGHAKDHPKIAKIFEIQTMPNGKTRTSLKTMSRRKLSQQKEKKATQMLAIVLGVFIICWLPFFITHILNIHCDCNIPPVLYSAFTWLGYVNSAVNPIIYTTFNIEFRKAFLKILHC

| SMILES | Activity (T98G [1]) | Ki (D(2) dopamine receptor) [nM] | Ki (D(3) dopamine receptor) [nM] | Ki (D(4) dopamine receptor [2]) [nM] | IC50 (D(4) dopamine receptor [3]) [nM] | IC50 (D(4) dopamine receptor [4]) [nM] | IC50 (D(4) dopamine receptor [5]) [nM] | Activity (U-251 [6]) | Activity (GSC#83 [7]) | Activity (T98G [8]) | Activity (U-251 [9]) | Activity (GSC#83 [10]) | EC50 (D(4) dopamine receptor [12]) [nM] | Emax [13] [%] | Emax [14] [%] | Emax [15] [%] | Ratio Ki [16] | Ratio Ki [17] | other results |
| --- | --- | --- | --- | --- | --- | --- | --- | --- | --- | --- | --- | --- | --- | --- | --- | --- | --- | --- | --- |
| O=C1CCc2ccccc2N1CCCN1CCN(c2ccc(Cl)cc2)CC1 | Active | 5500 | 2450 | 0.661 | 380 | 251 | 10500 | Active | Active | Active | Active | Active | 51.3 | 0 | 0 | -43.4 | 3720 | 8320 | Ki (D(4) dopamine receptor [11]): 1.48 nM |
| Cc1ccc(N2CCN(CCCN3C(=O)CCc4ccccc43)CC2)cc1 | – | 5130 | 1700 | 0.977 | 331 | 110 | 1230 | – | – | – | – | – | 16.2 | 0 | 0 | -30.2 | 1740 | 5250 | – |
| O=C1CCc2ccccc2N1CCCN1CCN(c2ccccn2)CC1 | Active | 2750 | 2570 | 2.24 | – | – | 67.6 | Active | Active | Active | Active | Active | – | – | – | 0 | 1150 | 1230 | EC50 (D(4) dopamine receptor [18]): 8.51 nM; Emax [19]: 46.2%; EC50 (D(4) dopamine receptor [20]): 12.3 nM; Emax [21]: 26.6% |
